Reference: ChEMBL document CHEMBL2146445, “Discovery of BIIB042, a Potent, Selective, and Orally Bioavailable γ-Secretase Modulator” (ACS Med Chem Lett, 2011)
Activity calls are given as the source filed them. The calls are words filed in the database; no cut-off is given here.

Assays:
[1] = Modulation of gamma-secretase in CHO cells overexpressing APP V717 mutant assessed as reduction in amyloid beta42 level after 17 hrs by ELISA; format: cell-based; conditions: Cricetulus griseus
Method in brief: (§1)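 CHO cells overexpressing APP V717F; Aβ42, Aβ40 and Aβ38 quantified together in each well by multiplex Aβ ELISA. EC50 is the mean of at least two determinations.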

[2] = test system: CHO; test: (§2) Modulation of gamma-secretase in CHO cells overexpressing APP V717 mutant assessed as increase in amyloid beta38 level after 17 hrs by ELISA; format: cell-based; conditions: Cricetulus griseus; method in brief: as §1
[3] = test system: CHO; test: Modulation of gamma-secretase in CHO cells overexpressing APP V717 mutant assessed as effect on amyloid beta40 level after 17 hrs by ELISA; format: cell-based; conditions: Cricetulus griseus; method in brief: as §1
[4] = test system: Mus musculus; test: Antialzheimer activity in CF1 mouse assessed as reduction in amyloid beta42 level in brain at 30 mg/kg, po after 4 hrs by ELISA; format: functional; set-up: scale not given: the % may be the effect or the level left
Method in brief: (§3)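 Wild-type CF-1 mice received a single oral dose as a solution in ethanol:propylene glycol:10% solutol (1:1:8). Animals were sacrificed 4 h after dosing. Brain and plasma were collected for drug concentration and Aβ levels. Aβ change was expressed relative to vehicle-treated controls.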

[5] = Drug uptake in CF1 mouse brain at 30 mg/kg, po after 4 hrs; format: ADME, organism-based; set-up: dose 30 mg/kg, route oral; conditions: read-out: Drug uptake; method in brief: as §3
[6] = Plasma concentration in CF1 mouse at 30 mg/kg, po after 4 hrs; format: ADME, organism-based; set-up: dose 30 mg/kg, route oral
Method in brief: (§4)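 Wild-type (CF-1) mice given compound orally as a solution in ethanol:propylene glycol:10% solutol (1:1:8). Animals sacrificed 4 h post-dose; brain and plasma collected for drug exposure and Aβ levels.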

[7] = test system: Rattus norvegicus; test: Antialzheimer activity in Fischer rat assessed as effect on amyloid beta 40 level in brain at 10 mg/kg, po after 4 hrs; format: functional, organism-based; set-up: dose 10 mg/kg
[8] = test system: Cynomolgus monkey; test: Antialzheimer activity in cynomolgus monkey assessed as effect on amyloid beta 40 level in plasma at 10 mg/kg, po at 5 hrs; format: functional, organism-based; set-up: dose 10 mg/kg; conditions: Macaca fascicularis
[9] = molecular target: Neurogenic locus notch homolog protein 1 (Homo sapiens) (UniProt P46531); test: Inhibition of NICD-mediated HES1 protein expression in human H4 cells at 10 uM after 24 hrs by Western blot analysis; format: cell-based
[10] = test system: Mus musculus; test: Antialzheimer activity in CF1 mouse assessed as increase in amyloid beta 38 level in brain at 10 mg/kg, po; format: functional, organism-based; set-up: dose 10 mg/kg; method in brief: as §3
[11] = test system: Rattus norvegicus; test: Antialzheimer activity in Fischer rat assessed as increase in amyloid beta 38 level in brain at 10 mg/kg, po after 4 hrs; format: functional, organism-based; set-up: dose 10 mg/kg
[12] = test system: Cynomolgus monkey; test: Antialzheimer activity in cynomolgus monkey assessed as increase in amyloid beta 38 level in plasma at 10 mg/kg, po at 5 hrs; format: functional, organism-based; set-up: dose 10 mg/kg; conditions: Macaca fascicularis
[13] = test system: Mus musculus; test: Antialzheimer activity in CF1 mouse assessed as effect on amyloid beta 40 level in brain at 10 mg/kg, po; format: functional, organism-based; set-up: dose 10 mg/kg; method in brief: as §3
[14] = test system: Mus musculus; test: Antialzheimer activity in CF1 mouse assessed as reduction in amyloid beta42 level in brain at 50 mg/kg, po after 4 hrs by ELISA; format: functional; set-up: scale not given: the % may be the effect or the level left; method in brief: as §3
[15] = Drug uptake in CF1 mouse brain at 50 mg/kg, po after 4 hrs; format: ADME, organism-based; set-up: dose 50 mg/kg, route oral; conditions: read-out: Drug uptake; method in brief: as §3
[16] = Plasma concentration in CF1 mouse at 50 mg/kg, po after 4 hrs; format: ADME, organism-based; set-up: dose 50 mg/kg, route oral; method in brief: as §4
[17] = test system: Brain; test: Drug uptake in CF1 mouse brain at 10 mg/kg, po; format: ADME, organism-based; set-up: dose 10 mg/kg, route oral; conditions: in vivo, read-out: Drug uptake; method in brief: as §3
[18] = test system: Plasma; test: Plasma concentration in CF1 mouse at 10 mg/kg, po; format: ADME, organism-based; set-up: dose 10 mg/kg, route oral; conditions: in vivo; method in brief: as §4
[19] = as §2; format: cell-based; conditions: Cricetulus griseus; method in brief: as §1
[20] = molecular target: Voltage-gated inwardly rectifying potassium channel KCNH2 (Homo sapiens, UniProt Q12809); test: Inhibition of human ERG by patch clamp assay
Method in brief: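 hERG was tested in an automated FastPatch patch-clamp assay, giving an EC50 readout.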

[21] = test system: Mus musculus; test: Antialzheimer activity in CF1 mouse assessed as reduction in amyloid beta 42 level in brain at 10 mg/kg, po; format: functional; set-up: scale not given: the % may be the effect or the level left; method in brief: as §3
[22] = Modulation of gamma-secretase
[23] = Ratio of tarenflurbil EC50 to compound EC50 for gamma-secretase
[24] = test system: Rattus norvegicus; test: Antialzheimer activity in F344 rat assessed as reduction in amyloid beta42 level in brain at 30 mg/kg, po after 4 hrs by ELISA; format: functional, organism-based; set-up: dose 30 mg/kg

Chain of Neurogenic locus notch homolog protein 1 (Homo sapiens) (P46531 whole entry): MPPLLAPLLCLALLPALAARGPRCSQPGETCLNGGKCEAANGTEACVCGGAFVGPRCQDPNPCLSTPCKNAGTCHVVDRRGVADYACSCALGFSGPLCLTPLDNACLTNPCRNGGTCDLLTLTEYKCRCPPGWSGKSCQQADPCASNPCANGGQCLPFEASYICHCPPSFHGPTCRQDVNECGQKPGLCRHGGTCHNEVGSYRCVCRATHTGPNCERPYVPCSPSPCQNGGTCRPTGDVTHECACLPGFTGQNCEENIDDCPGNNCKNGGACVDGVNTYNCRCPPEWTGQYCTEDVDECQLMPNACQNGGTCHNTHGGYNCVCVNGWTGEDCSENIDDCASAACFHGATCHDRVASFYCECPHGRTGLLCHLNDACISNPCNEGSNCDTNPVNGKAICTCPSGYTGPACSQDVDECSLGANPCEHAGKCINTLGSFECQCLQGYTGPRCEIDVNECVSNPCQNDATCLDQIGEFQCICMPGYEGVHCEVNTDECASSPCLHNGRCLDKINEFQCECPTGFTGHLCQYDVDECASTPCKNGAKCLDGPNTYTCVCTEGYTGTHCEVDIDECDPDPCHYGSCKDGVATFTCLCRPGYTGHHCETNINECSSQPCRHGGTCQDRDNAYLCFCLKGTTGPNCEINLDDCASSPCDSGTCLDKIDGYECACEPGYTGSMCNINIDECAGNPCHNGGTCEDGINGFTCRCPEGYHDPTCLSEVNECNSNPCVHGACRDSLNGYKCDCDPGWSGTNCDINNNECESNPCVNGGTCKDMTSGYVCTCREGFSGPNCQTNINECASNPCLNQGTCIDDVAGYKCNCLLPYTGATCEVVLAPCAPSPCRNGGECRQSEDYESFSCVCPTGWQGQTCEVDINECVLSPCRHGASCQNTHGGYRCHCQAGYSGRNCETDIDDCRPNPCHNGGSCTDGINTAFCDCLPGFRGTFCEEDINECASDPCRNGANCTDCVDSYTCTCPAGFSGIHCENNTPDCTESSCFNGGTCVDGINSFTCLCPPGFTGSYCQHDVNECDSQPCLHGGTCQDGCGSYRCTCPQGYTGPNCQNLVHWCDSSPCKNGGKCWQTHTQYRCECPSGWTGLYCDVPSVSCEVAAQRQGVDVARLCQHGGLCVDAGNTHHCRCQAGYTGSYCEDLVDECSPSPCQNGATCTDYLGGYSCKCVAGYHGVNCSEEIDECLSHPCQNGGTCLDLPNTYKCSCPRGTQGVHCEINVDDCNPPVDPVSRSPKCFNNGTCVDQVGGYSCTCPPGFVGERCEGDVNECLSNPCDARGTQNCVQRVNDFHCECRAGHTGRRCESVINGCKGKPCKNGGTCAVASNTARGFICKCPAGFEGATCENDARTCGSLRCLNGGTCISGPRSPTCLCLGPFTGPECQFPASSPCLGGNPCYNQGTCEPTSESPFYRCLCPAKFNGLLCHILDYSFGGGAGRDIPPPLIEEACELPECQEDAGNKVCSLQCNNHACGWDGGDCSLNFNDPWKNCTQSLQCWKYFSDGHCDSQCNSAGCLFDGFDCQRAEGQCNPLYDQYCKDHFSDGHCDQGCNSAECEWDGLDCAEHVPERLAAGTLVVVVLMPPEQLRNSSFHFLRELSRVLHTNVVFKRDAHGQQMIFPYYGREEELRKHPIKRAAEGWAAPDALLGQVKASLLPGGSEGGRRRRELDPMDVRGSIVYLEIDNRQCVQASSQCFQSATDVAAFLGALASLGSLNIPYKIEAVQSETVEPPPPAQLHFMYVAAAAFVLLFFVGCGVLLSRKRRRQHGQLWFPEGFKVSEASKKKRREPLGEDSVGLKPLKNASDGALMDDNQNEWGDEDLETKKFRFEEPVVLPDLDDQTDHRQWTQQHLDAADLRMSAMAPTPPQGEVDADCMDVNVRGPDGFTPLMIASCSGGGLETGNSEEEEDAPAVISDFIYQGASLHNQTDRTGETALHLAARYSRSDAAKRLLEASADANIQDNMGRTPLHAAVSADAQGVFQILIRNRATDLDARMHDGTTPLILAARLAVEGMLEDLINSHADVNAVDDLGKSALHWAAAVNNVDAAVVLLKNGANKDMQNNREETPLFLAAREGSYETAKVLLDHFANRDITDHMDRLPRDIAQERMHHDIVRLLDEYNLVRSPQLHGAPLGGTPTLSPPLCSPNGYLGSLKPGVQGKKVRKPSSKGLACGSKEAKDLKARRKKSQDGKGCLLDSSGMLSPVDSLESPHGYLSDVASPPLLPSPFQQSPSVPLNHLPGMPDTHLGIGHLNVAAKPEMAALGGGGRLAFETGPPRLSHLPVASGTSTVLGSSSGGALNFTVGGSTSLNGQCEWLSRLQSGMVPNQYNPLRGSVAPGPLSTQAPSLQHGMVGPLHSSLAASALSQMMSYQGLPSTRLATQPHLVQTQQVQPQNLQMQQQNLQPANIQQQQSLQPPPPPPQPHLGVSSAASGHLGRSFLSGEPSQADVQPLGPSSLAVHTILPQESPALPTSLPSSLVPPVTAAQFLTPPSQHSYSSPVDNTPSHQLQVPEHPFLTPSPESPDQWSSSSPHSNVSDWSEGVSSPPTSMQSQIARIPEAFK
Chain of Voltage-gated inwardly rectifying potassium channel KCNH2 (Q12809 whole entry): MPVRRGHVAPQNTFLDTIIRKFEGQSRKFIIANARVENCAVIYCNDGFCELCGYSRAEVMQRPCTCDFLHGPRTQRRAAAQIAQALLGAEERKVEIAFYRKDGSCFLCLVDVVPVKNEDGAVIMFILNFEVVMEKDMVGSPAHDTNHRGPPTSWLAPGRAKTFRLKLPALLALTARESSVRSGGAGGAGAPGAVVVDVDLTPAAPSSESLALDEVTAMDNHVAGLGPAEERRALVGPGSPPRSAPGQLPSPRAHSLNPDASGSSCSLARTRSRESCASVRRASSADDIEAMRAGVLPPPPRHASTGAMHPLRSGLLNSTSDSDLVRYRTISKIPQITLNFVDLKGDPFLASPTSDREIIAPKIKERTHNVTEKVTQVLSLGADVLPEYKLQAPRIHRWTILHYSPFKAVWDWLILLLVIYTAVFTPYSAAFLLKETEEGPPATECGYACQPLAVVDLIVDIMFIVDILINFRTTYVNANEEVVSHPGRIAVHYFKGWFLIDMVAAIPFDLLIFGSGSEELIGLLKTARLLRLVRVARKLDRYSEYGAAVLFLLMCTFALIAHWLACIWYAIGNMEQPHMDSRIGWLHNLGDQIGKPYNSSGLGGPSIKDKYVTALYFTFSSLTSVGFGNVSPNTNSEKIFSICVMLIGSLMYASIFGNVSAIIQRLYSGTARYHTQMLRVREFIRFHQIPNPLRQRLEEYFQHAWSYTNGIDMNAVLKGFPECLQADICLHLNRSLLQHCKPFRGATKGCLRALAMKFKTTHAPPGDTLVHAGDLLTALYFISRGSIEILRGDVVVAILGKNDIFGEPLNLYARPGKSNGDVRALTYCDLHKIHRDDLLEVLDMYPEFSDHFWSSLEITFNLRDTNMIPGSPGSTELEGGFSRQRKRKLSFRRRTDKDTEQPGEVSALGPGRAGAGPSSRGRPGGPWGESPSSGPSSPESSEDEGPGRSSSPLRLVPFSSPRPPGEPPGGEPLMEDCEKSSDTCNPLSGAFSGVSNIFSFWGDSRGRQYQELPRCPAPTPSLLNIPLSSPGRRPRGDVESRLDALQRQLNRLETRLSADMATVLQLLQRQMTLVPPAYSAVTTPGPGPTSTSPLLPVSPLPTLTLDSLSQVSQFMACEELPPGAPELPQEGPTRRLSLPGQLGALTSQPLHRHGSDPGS

Row | Compound | EC50 [1] | Activity [2] | Activity [3] | Activity [4] | concentration at 4 h [5] | concentration at 4 h [6] | other results
1 | CC(C(=O)O)c1ccc(C(c2ccc(F)cc2)N2CCCC2)c(-c2ccc(C(F)(F)F)cc2)c1 (stereo unspecified) | 2300 nM | Active | inactive |  |  |  | 
2 | CC(C)(C)CC(C(=O)O)c1ccc(C(c2ccc(F)cc2)N2CCCCC2)c(-c2ccc(C(F)(F)F)cc2)c1 (stereo unspecified) | 40 nM | Active | inactive |  |  |  | 
3 | CCCC(C(=O)O)c1ccc(C(c2ccc(F)cc2)N2CCC(C)CC2)c(-c2ccc(C(F)(F)F)cc2)c1 (stereo unspecified) | 250 nM | Active | inactive |  |  |  | 
4 | CC1CCN(C(c2ccc(F)cn2)c2ccc(C(C)C(=O)O)cc2-c2ccc(C(F)(F)F)cc2)CC1 (stereo unspecified) | 3700 nM | Active | inactive |  |  |  | 
5 | CC1CCN(C(c2ccc(F)cc2)c2ccc(C(CC3CC3)C(=O)O)cc2-c2ccc(C(F)(F)F)cc2)CC1 (stereo unspecified) | 110 nM | Active | inactive | 40% | 11.8 µM | 29.6 µM | 
6 | CC1CCN([C@H](c2ccc(F)cc2)c2ccc([C@@H](C)C(=O)O)cc2-c2ccc(C(F)(F)F)cc2)CC1 |  |  | inactive |  |  |  | Activity [7]: inactive; Activity [8]: inactive; inhibition [9]: inactive; Activity [10]: Active; Activity [11]: Active; Activity [12]: Active; Activity [13]: inactive
7 | O=C(O)Cc1ccc(C(c2ccc(F)cc2)N2CCC(C(F)(F)F)CC2)c(-c2ccc(C(F)(F)F)cc2)c1 (stereo unspecified) | 1100 nM | Active | inactive |  |  |  | Activity [14]: 20%; concentration at 4 h [15]: 7.4 µM; concentration at 4 h [16]: 26 µM
8 | CC(C(=O)O)c1ccc(C(c2ccc(F)cc2)N2CC3CCC(C3)C2)c(-c2ccc(C(F)(F)F)cc2)c1 (stereo unspecified) | 390 nM | Active | inactive | 25% | 3.1 µM | 10.7 µM | 
9 | CC1CCN(C(c2ccc(F)cc2)c2ccc(C3(C(=O)O)CC3)cc2-c2ccc(C(F)(F)F)cc2)CC1 (stereo unspecified) | 2200 nM | Active | inactive |  |  |  | 
10 | CC1CCN(C(c2ccc(F)c(F)c2)c2ccc(C(C)C(=O)O)cc2-c2ccc(C(F)(F)F)cc2)CC1 (stereo unspecified) | 250 nM | Active | inactive | 40% | 12 µM | 20.8 µM | 
11 | CC1CCN([C@@H](c2ccc(F)cc2)c2ccc([C@H](C)C(=O)O)cc2-c2ccc(C(F)(F)F)cc2)CC1 | 150 nM |  | inactive |  |  |  | concentration [17]: 6.6 µM; concentration [18]: 7.4 µM; EC50 [19]: 110 nM; EC50 [20]: 4600 nM; Activity [21]: 38%
12 | O=C(O)C1(c2ccc(-c3ccc(Cl)c(Cl)c3)c(F)c2)CC1 |  |  |  |  |  |  | EC50 [22]: 40000 nM; Ratio EC50 [23]: 7
13 | CC1CCN(C(c2ccc(C(F)(F)F)nc2)c2ccc(C(C)C(=O)O)cc2-c2ccc(C(F)(F)F)cc2)CC1 (stereo unspecified) | 580 nM | Active | inactive | 23% | 10.9 µM | 25.2 µM | 
14 | CC(C(=O)O)c1ccc(C(c2ccc(F)cc2)N2CCC(F)CC2)c(-c2ccc(C(F)(F)F)cc2)c1 (stereo unspecified) | 2000 nM | Active | inactive |  |  |  | 
15 | CC(C(=O)O)c1ccc(C(c2ccc(F)cc2)N2CCN(C)CC2)c(-c2ccc(C(F)(F)F)cc2)c1 (stereo unspecified) | > 10000 nM | Active | inactive |  |  |  | 
16 | O=C(O)Cc1ccc(C(c2ccc(F)cc2)N2CCC(C(F)(F)F)CC2)c(-c2ccc(F)cc2)c1 (stereo unspecified) | 2300 nM | Active | inactive |  |  |  | 
17 | CC1CCN(C(c2ccc(F)cc2)c2ccc(C(C)(C)C(=O)O)cc2-c2ccc(C(F)(F)F)cc2)CC1 (stereo unspecified) | 450 nM | Active | inactive | 30% | 16.1 µM | 22.8 µM | Activity [24]: inactive

Row | Compound | EC50 [1] | Activity [2] | Activity [3] | Activity [4] | concentration at 4 h [5] | concentration at 4 h [6] | other results
18 | CC(C)(C)c1ccc(-c2cc(CC(=O)O)ccc2C(c2ccc(F)cc2)N2CCC(C(F)(F)F)CC2)cc1 (stereo unspecified) | 560 nM | Active | inactive |  |  |  | Activity [14]: inactive; concentration at 4 h [15]: 1 µM; concentration at 4 h [16]: 6.3 µM
19 | CC1CCN(C(c2ccc(F)cc2)c2ccc(C(C)C(=O)O)cc2-c2cnc(C(C)(C)C)nc2)CC1 (stereo unspecified) | 4500 nM | Active | inactive |  |  |  | 
20 | CC1CCN(C(c2ccc(F)cc2)c2ccc(CC(=O)O)cc2-c2ccc(C(F)(F)F)cc2)CC1 (stereo unspecified) | 2900 nM | Active | inactive |  |  |  | 
21 | CCC(C(=O)O)c1ccc(C(c2ccc(F)cc2)N2CCC(C)CC2)c(-c2ccc(C(F)(F)F)cc2)c1 (stereo unspecified) | 330 nM | Active | inactive | 40% | 13 µM | 20.4 µM | 
22 | CC(C(=O)O)c1ccc(C(c2ccc(F)cc2)N2CC3CCCC3C2)c(-c2ccc(C(F)(F)F)cc2)c1 (stereo unspecified) | 620 nM | Active | inactive | 30% | 12.1 µM | 16.3 µM | 
23 | CC(C(=O)O)c1ccc(C(c2ccc(F)cc2)N2CCC(C)(C)CC2)c(-c2ccc(C(F)(F)F)cc2)c1 (stereo unspecified) | 300 nM | Active | inactive | 30% | 25.3 µM | 27.2 µM | 
24 | CC1CCN(C(c2ccc(C(F)(F)F)cc2)c2ccc(C(C)C(=O)O)cc2-c2ccc(C(F)(F)F)cc2)CC1 (stereo unspecified) | 180 nM | Active | inactive | inactive | 14 µM | 20.5 µM | 
25 | CC(C)CC(C(=O)O)c1ccc(C(c2ccc(F)cc2)N2CCCCC2)c(-c2ccc(C(F)(F)F)cc2)c1 (stereo unspecified) | 120 nM | Active | inactive |  |  |  | Activity [14]: 30%; concentration at 4 h [15]: 5.7 µM; concentration at 4 h [16]: 32.2 µM
26 | CC(C(=O)O)c1ccc(C(c2ccc(F)cc2)N2CCC(C(F)(F)F)CC2)c(-c2ccc(C(F)(F)F)cc2)c1 (stereo unspecified) | 180 nM | Active | inactive | 40% | 14.4 µM | 21.7 µM | 
27 | CC1CCN(C(c2ccc(F)cc2)c2ccc(C(C(=O)O)C(C)C)cc2-c2ccc(C(F)(F)F)cc2)CC1 (stereo unspecified) | 120 nM | Active | inactive |  |  |  | 
28 | CC(C(=O)O)c1ccc(C(c2ccc(F)cc2)N2CCCCC2)c(-c2ccc(C(F)(F)F)cc2)c1 (stereo unspecified) | 1400 nM | Active | inactive |  |  |  | 
29 | CC1CCN(C(c2ccc(F)cc2)c2ccc(C(C)C(=O)O)cc2-c2ccc(C(F)(F)F)cc2)CC1 (racemic) | 390 nM | Active | inactive | 45% | 18.4 µM | 27.2 µM | 
30 | CC1CCN(C(c2ccc(Cl)cc2)c2ccc(C(C)C(=O)O)cc2-c2ccc(C(F)(F)F)cc2)CC1 (stereo unspecified) | 420 nM | Active | inactive | 25% | 19.4 µM | 27.1 µM | 
31 | CC(C)CCN(Cc1ccc(CC(=O)O)cc1-c1ccc(C(F)(F)F)cc1)c1ccc(C(F)(F)F)cc1 | 1000 nM |  |  |  |  |  | concentration at 4 h [15]: 0.6 µM
32 | CC(C(=O)O)c1ccc(C(c2ccc(F)cc2)N2CCCC(C)(C)C2)c(-c2ccc(C(F)(F)F)cc2)c1 (stereo unspecified) | 170 nM | Active | inactive | 25% | 2.5 µM | 5.3 µM | 
33 | C[C@@H](C(=O)O)c1ccc(-c2ccccc2)c(F)c1 [TARENFLURBIL] |  |  |  |  |  |  | EC50 [22]: 300000 nM
34 | CC(C(=O)O)c1ccc(C(c2ccc(F)cc2)N2CCC3(CC2)CC3)c(-c2ccc(C(F)(F)F)cc2)c1 (stereo unspecified) | 400 nM | Active | inactive |  |  |  | 
